Results from ChEMBL document CHEMBL1136128, “3-(2-Benzyloxyphenyl)isoxazoles and isoxazolines: synthesis and evaluation as CFTR activators” (Bioorg Med Chem Lett, 2003).

What was measured:
[1] = substrate: OCc1cc(-c2ccccc2OCc2ccc(Br)cc2)no1; experiment: (§1) Vmax (maximal I influx) of compound against CFTR (cystic fibrosis transmembrane conductance regulator) in rat was determined
Outline: (§2)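 Cells stably co-expressing human wild-type CFTR and YFP-H148Q were grown to confluence in 96-well plates and washed in PBS. Compounds were added from DMSO stocks, with full dose–responses run. A 100 mM inward iodide gradient was applied at 37 °C. Iodide influx was taken from the slope of the YFP fluorescence time course. Kd and Vmax (mM/s) are means of three or more experiments.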

[2] = substrate: COc1cccc(COc2ccccc2C2=NOC(CO)C2)c1; experiment: as §1; outline: as §2
[3] = substrate: OCCc1cc(-c2ccccc2OCc2ccc(Br)cc2)no1; experiment: as §1; outline: as §2
[4] = substrate: COc1cccc(COc2ccccc2-c2cc(CCO)on2)c1; experiment: as §1; outline: as §2
[5] = substrate: COc1ccc(COc2ccccc2C2=NOC(CCl)C2)cc1; experiment: as §1; outline: as §2
[6] = substrate: COc1ccc(COc2ccc(Br)cc2-c2cc(CO)on2)cc1; experiment: as §1; outline: as §2
[7] = substrate: COc1cccc(COc2ccccc2-c2cc(CO)on2)c1; experiment: as §1; outline: as §2
[8] = substrate: COC(=O)C1CC(c2ccccc2OCc2ccc(Br)cc2)=NO1; experiment: as §1; outline: as §2
[9] = substrate: COC(=O)C1CC(c2ccccc2OCc2ccc(OC)cc2)=NO1; experiment: as §1; outline: as §2
[10] = substrate: COC(=O)C1CC(c2cc(Br)ccc2OCc2ccc(OC)cc2)=NO1; experiment: as §1; outline: as §2
[11] = substrate: COc1cccc(COc2ccccc2C2=NOC(CCl)C2)c1; experiment: as §1; outline: as §2
[12] = substrate: COC(=O)c1onc(-c2ccccc2OCc2ccc(Br)cc2)c1C(=O)OC; experiment: as §1; outline: as §2
[13] = substrate: COc1ccc(COc2ccccc2-c2cc(CO)on2)cc1; experiment: as §1; outline: as §2
[14] = substrate: COc1ccc(COc2ccccc2C2=NOC(CO)C2)cc1; experiment: as §1; outline: as §2
[15] = substrate: ClCc1cc(-c2ccccc2OCc2ccc(Br)cc2)no1; experiment: as §1; outline: as §2
[16] = substrate: COC(=O)C1CC(c2ccccc2OCc2cccc(OC)c2)=NO1; experiment: as §1; outline: as §2
[17] = substrate: COc1ccc(COc2ccccc2-c2cc(CCO)on2)cc1; experiment: as §1; outline: as §2
[18] = substrate: COC(=O)c1cc(-c2ccccc2OCc2ccc(Br)cc2)no1; experiment: as §1; outline: as §2

B1: Cystic fibrosis transmembrane conductance regulator (Rattus norvegicus), P34158 (protein)
chain: MQKSPLEKASFISKLFFSWTTPILRKGYRHHLELSDIYQAPSSDSADHLSEKLEREWDREQASKKKPQLIHALRRCFVWRFVFYGVLLYLGEVTKAVQPVLLGRIIASYDPDNTEERSIAIYLGIGLCLLFIVRTLLLHPAIFGLHHIGMQMRIAMFSLIYKKTLKLSSRVLDKISIGQLISLLSNNLNKFDEGLALAHFIWIAPLQVVLLMGLLWDLLQFSAFCGLGLLIVLVIFQAILGKMMVKYRDKRAAKINERLVITSEVIDNIYSVKAYCWESAMEKIIESLREEELKMTRRSAYMRFFTSSAFFFSGFFVVFLSVLPYTVINGIVLRKIFTTISFCIVLRMSVTRQFPTAVQIWYDSLGMIRKIQDFLQTQEYKVLEYNLMFTGLVMENVTAFWEEGFQELLEKVQLNNDDRKTSNGENHLSFSHLCLVGNPVLKNINLNIKKGEMLAITGSTGAGKTSLLMLILGELEASEGIIKHSGRVSFSSQISWIMPGTIKENIIFGVSYDEYRYKSVVKACQLQEDITKFAEQDNTVLGEGGVTLSGGQRARISLARAVYKDADLYLLDSPFGYLDVLTEEQIFESCVCKLMASKTRILVTSKMEQLKKADKILILHEGSSYFYGTFSELQSLRPDFSSKLMGYDTFDQFTEERRSSILTETLRRFSVDDASTTWNKAKQSFRQTGEFGEKRKNSILSSFSSVKKISIVQKTPLSIEGESDDLQERRLSLVPDSEHGEAALPRSNMITAGPTFPGRRRQSVLDLMTFTPSSVSSSLQRTRASIRKISLAPRISLKEEDIYSRRLSQDSTLNITEEINEEDLKECFFDDMVKIPTVTTWNTYLRYFTLHRGLFAVLIWCVLVFLVEVAASLFVLWLLKNNPVNGGNNGTKIANTSYVVVITSSSFYYIFYIYVGVADTLLALSLFRGLPLVHTLITASKILHRKMLHSILHAPMSTFNKLKAGGILNRFSKDIAILDDFLPLTIFDFIQLLFIVVGAIIVVSALQPYIFLATVPGLAVFILLRAYFLHTSQQLKQLESEGRSPIFTHLVTSLKGLWTLRAFRRQTYFETLFHKALNLHTANWFMYLATLRWFQMRIDMIFVLFFIVVTFISILTTGEGEGTTGIILTLAMNIMSTLQWAVNSSIDTDSLMRSVSRVFKFIDIQTEESICTKIMKELHSEDSPNALVIKNEHVKKCDTWPSGGEMVVKDLTVKYVDDGNAILENISFSISPGQRVGLLGRTGSGKSTLLSAFLRMLNIKGEIQIDGVSWNSMTLQEWRKAFGVITQKVFIFSGTFRQNLDPNGKWRDEEIWKVADQVGLKSVIEQFPGQLNFTLVDGGYVLSHGHKQLMCLARSVLSKAKIILLDEPSANLDPITYQVIRRVLRQAFAGCTVVLCEHRIEAMLDCQRFLVIEQGNVWQYESLQALLSEKSVFQRALSSSEKMKLFHGRHSSKQKPRTQITAVKEETEEEVQETRL
- Vmax [1]: 1.06 mM/s
- Vmax [2]: 0.99 mM/s
- Vmax [3]: 1.02 mM/s
- Vmax [4]: 0.94 mM/s
- Vmax [5]: 1.2 mM/s
- Vmax [6]: 1.03 mM/s
- Vmax [7]: 1.04 mM/s
- Vmax [8]: 0.81 mM/s
- Vmax [9]: 1.13 mM/s
- Vmax [10]: 1.04 mM/s
- Vmax [11]: 1.02 mM/s
- Vmax [12]: 0.97 mM/s
- Vmax [13]: 1.06 mM/s
- Vmax [14]: 1.07 mM/s
- Vmax [15]: 1.02 mM/s
- Vmax [16]: 1.08 mM/s
- Vmax [17]: 1.05 mM/s
- Vmax [18]: 1.01 mM/s
